Several values for one entry are separate records, joined by “and”; a condition that tells them apart may be missing. Equal values may be shown once.
Experiments:
Type in all cases: functional
Oryctolagus cuniculus [1] = experiment: Febrile responses of compound was measured in rabbit after iv injection at the dose of 3 mg/kg
Outline: (§1)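 Rabbits (strain HYL A, 3–3.5 kg), three per specimen, per French/European pharmacopoeia. Compound dissolved in pyrogen-free isotonic saline and given iv, first at 1 mg/kg. Rectal temperature recorded continuously and automatically. A specimen was judged nonpyrogenic if no rabbit rose above 0.5 °C; such specimens then went on to 3, 5 and 10 mg/kg. ΔT reported per rabbit, with the mean.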

Oryctolagus cuniculus [2] = experiment: Febrile responses of compound was measured in rabbit after iv injection at the dose of 5 mg/kg; outline: as §1
Oryctolagus cuniculus [3] = experiment: Febrile responses of compound was measured in rabbit after iv injection at the dose of 1 mg/kg; outline: as §1
Mus musculus [4] = experiment: Adjuvant activity was measured after sc administration in phosphate buffer saline (PBS) to mice with BSA and expressed as secondary response
Outline: (§2)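 Female Swiss mice, 5–6 weeks old. BSA antigen given sc in PBS: 0.5 mg to prime, then 0.1 mg one month later as boost. Glycopeptide (0.1 mg) given with the priming injection. Sera pooled on day 21 for the primary titer; on day 37 sera titrated individually for the secondary titer. Titer is log of highest serum dilution agglutinating BSA-coated sheep RBC (passive hemagglutination). Student's t test vs controls.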

Mus musculus [5] = experiment: Adjuvant activity was measured after sc administration in phosphate buffer saline (PBS) to mice with BSA and expressed as primary response; outline: as §2
Oryctolagus cuniculus [6] = experiment: Febrile responses of compound was measured in rabbit after iv injection at the dose of 10 mg/kg; outline: as §1
Klebsiella pneumoniae [7] = experiment: Protective activity against Klebsiella pneumoniae was measured as difference between the percentage of survivors in treated group and its respective control group; design: concentration or dose not given beside the values
Outline: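 Mice, 24 per group. Compound given iv at 100 μg on day 0; on day +1, intramuscular challenge with 10^4 K. pneumoniae. Mortality followed from day 1 to day 15. Protection is the percentage of survivors in the treated group minus that in its control group at day +15.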

Klebsiella pneumoniae [8] = experiment: Protective activity against Klebsiella pneumoniae was measured as number of survivors to the number of total animals used; 10/24
Klebsiella pneumoniae [9] = experiment: Protective activity against Klebsiella pneumoniae was measured as number of survivors to the number of total animals used; 0/24
Klebsiella pneumoniae [10] = experiment: Protective activity against Klebsiella pneumoniae was measured as number of survivors to the number of total animals used; 16/24
Klebsiella pneumoniae [11] = experiment: Protective activity against Klebsiella pneumoniae was measured as number of survivors to the number of total animals used; 7/24
Klebsiella pneumoniae [12] = experiment: Protective activity against Klebsiella pneumoniae was measured as number of survivors to the number of total animals used; 3/24
Klebsiella pneumoniae [13] = experiment: Protective activity against Klebsiella pneumoniae was measured as number of survivors to the number of total animals used; 4/24
Klebsiella pneumoniae [14] = experiment: Protective activity against Klebsiella pneumoniae was measured as number of survivors to the number of total animals used; 8/24
Klebsiella pneumoniae [15] = experiment: Protective activity against Klebsiella pneumoniae was measured as number of survivors to the number of total animals used;15/24

COC(=O)CC[C@H](NC(=O)[C@H](C)NC(=O)[C@@H](C)OC1C(O)C(CO)OC(O)C1NC(C)=O)C(=O)OC (stereo partly specified)
Delta T (Oryctolagus cuniculus [1]; 3 mg/kg): 0.4 °C and 0.17 °C
Delta T (Oryctolagus cuniculus [2]; 5 mg/kg): 1.1 °C and 0.9 °C
Delta T (Oryctolagus cuniculus [3]; 1 mg/kg): 0.33 °C and 0.13 °C

CC(=O)NC1C(O)OC(CO)C(O)C1O[C@H](C)C(=O)N[C@@H](C)C(=O)N[C@@H](CCC(N)=O)C(=O)O (stereo partly specified)
Delta T (Oryctolagus cuniculus [1]): 0.9 °C
Secondary response (Mus musculus [4]): 7.35
Primary response (Mus musculus [5]): 2.97
Delta T (Oryctolagus cuniculus [3]): 0.03 °C

CCCCCOC(=O)[C@H](CCC(N)=O)NC(=O)[C@H](C)NC(=O)[C@@H](C)OC1C(O)C(CO)OC(O)C1NC(C)=O (stereo partly specified)
Delta T (Oryctolagus cuniculus [1]): 0.03 °C
Delta T (Oryctolagus cuniculus [6]): 0.13 °C
Protection (Klebsiella pneumoniae [7]): 37%
Secondary response (Mus musculus [4]): 7.8
Primary response (Mus musculus [5]): 1.64
Delta T (Oryctolagus cuniculus [3]): 0.1 °C
Survivors (Klebsiella pneumoniae [8]): 10 N/total

CC(=O)NC1C(O)OC(CO)C(O)C1O[C@H](C)C(=O)N[C@@H](C)C(=O)N[C@@H](CCC(=O)O)C(=O)O (stereo partly specified)
Delta T (Oryctolagus cuniculus [1]): 0.8 °C
Delta T (Oryctolagus cuniculus [3]; 1 mg/kg): 0.37 °C and 0.5 °C

CCOC(=O)[C@H](CCC(N)=O)NC(=O)[C@H](C)NC(=O)[C@@H](C)OC1C(O)C(CO)OC(O)C1NC(C)=O (stereo partly specified)
Delta T (Oryctolagus cuniculus [1]): 0.03 °C
Delta T (Oryctolagus cuniculus [6]; 10 mg/kg): 0.47 °C and 0.32 °C
Protection (Klebsiella pneumoniae [7]): 0%
Survivors (Klebsiella pneumoniae [9]): 0 N/total
Secondary response (Mus musculus [4]): 9.53
Primary response (Mus musculus [5]): 4.64
Delta T (Oryctolagus cuniculus [3]): 0.23 °C

CC(=O)NC1C(O)OC(CO)C(O)C1O[C@H](C)C(=O)N[C@@H](C)C(=O)N[C@@H](CCC(N)=O)C(N)=O (stereo partly specified)
Delta T (Oryctolagus cuniculus [1]): 0.2 °C
Delta T (Oryctolagus cuniculus [2]): 0.67 °C
Delta T (Oryctolagus cuniculus [3]): 0.1 °C

CCCCOC(=O)[C@H](CCC(N)=O)NC(=O)[C@H](C)NC(=O)[C@@H](C)OC1C(O)C(CO)OC(O)C1NC(C)=O (stereo partly specified)
Delta T (Oryctolagus cuniculus [1]): 0.26 °C
Delta T (Oryctolagus cuniculus [6]): 0.3 °C
Protection (Klebsiella pneumoniae [7]): 63%
Secondary response (Mus musculus [4]): 8.43
Survivors (Klebsiella pneumoniae [10]): 16 N/total
Primary response (Mus musculus [5]): 4.21
Delta T (Oryctolagus cuniculus [3]): 0.03 °C

CCCOC(=O)[C@H](CCC(N)=O)NC(=O)[C@H](C)NC(=O)[C@@H](C)OC1C(O)C(CO)OC(O)C1NC(C)=O (stereo partly specified)
Survivors (Klebsiella pneumoniae [11]): 7 N/total
Delta T (Oryctolagus cuniculus [1]): 0.43 °C
Delta T (Oryctolagus cuniculus [6]): 0.07 degrees C
Protection (Klebsiella pneumoniae [7]): 25%
Secondary response (Mus musculus [4]): 9.52
Primary response (Mus musculus [5]): 4.64
Delta T (Oryctolagus cuniculus [3]): 0.2 °C

COC(=O)[C@H](CCC(N)=O)NC(=O)[C@H](C)NC(=O)[C@@H](C)OC1C(O)C(CO)OC(O)C1NC(C)=O (stereo partly specified)
Delta T (Oryctolagus cuniculus [1]): 0.23 °C
Delta T (Oryctolagus cuniculus [6]): 0.1 °C
Protection (Klebsiella pneumoniae [7]): 8%
Secondary response (Mus musculus [4]): 8.72
Primary response (Mus musculus [5]): 3.85
Delta T (Oryctolagus cuniculus [3]): 0.1 °C
Survivors (Klebsiella pneumoniae [12]): 3 N/total

CCCCCCCCCCOC(=O)[C@H](CCC(N)=O)NC(=O)[C@H](C)NC(=O)[C@@H](C)OC1C(O)C(CO)OC(O)C1NC(C)=O (stereo partly specified)
Delta T (Oryctolagus cuniculus [1]): 0.17 °C
Delta T (Oryctolagus cuniculus [6]): 0.23 °C
Protection (Klebsiella pneumoniae [7]): 12%
Secondary response (Mus musculus [4]): 9.1
Primary response (Mus musculus [5]): 3.64
Survivors (Klebsiella pneumoniae [13]): 4 N/total
Delta T (Oryctolagus cuniculus [3]): 0.2 °C

CCCCCCOC(=O)[C@H](CCC(N)=O)NC(=O)[C@H](C)NC(=O)[C@@H](C)OC1C(O)C(CO)OC(O)C1NC(C)=O (stereo partly specified)
Delta T (Oryctolagus cuniculus [1]): 0.2 °C
Delta T (Oryctolagus cuniculus [6]): 0.13 °C
Protection (Klebsiella pneumoniae [7]): 29%
Survivors (Klebsiella pneumoniae [14]): 8 N/total
Secondary response (Mus musculus [4]): 7.71
Primary response (Mus musculus [5]): 2.75
Delta T (Oryctolagus cuniculus [3]): 0.13 °C

CC(=O)N[C@H]1C(O)O[C@H](CO)[C@@H](O)[C@@H]1O[C@H](C)C(=O)N[C@@H](C)C(=O)N[C@H](CCC(=O)O)C(N)=O (stereo partly specified) [MURAMYL DIPEPTIDE]
Protection (Klebsiella pneumoniae [7]): 58%
Survivors (Klebsiella pneumoniae [15]): 15 N/total
Secondary response (Mus musculus [4]): 8.34
Primary response (Mus musculus [5]): 3.64
Delta T (Oryctolagus cuniculus [3]): 0.76 °C
